What all share (type): functional
Experiment [1] deals with Mycobacterium tuberculosis. Put plainly: Potency index, Ratio of rifampicin MIC to test compound MIC for antitubercular activity against PAS/INH/EMB/RMP-resistant Mycobacterium tuberculosis Spec.210 assessed as inhibition of microbial growth incubated for 1 week by MABA method. As to conditions: time 1 weeks.
Experiment [2] relates to Mycobacterium tuberculosis. Put plainly: Antitubercular activity against INH-resistant Mycobacterium tuberculosis Spec.800 harboring InhA promoter mutation assessed as fractional inhibitory concentration index in presence of 1/2 x MIC rifampicin incubated for 14 days by MABA method. Conditions: time 14 day. The method in brief:
(§1)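 Interaction analysis in Middlebrook 7H9 with 10% OADC. Combination MICs came from mixing the derivative (1 to 1/32 MIC) with the reference drug at 1/2 MIC, and the reverse, after 14 days at 37 °C with McFarland 1 inoculum. FICI was calculated from the combination MIC values and the MICs alone.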
For orientation: The colour change of resazurin is a common sign of viable cells or microbes.

Experiment [3] relates to Mycobacterium tuberculosis. Briefly: Antitubercular activity against INH-resistant Mycobacterium tuberculosis Spec.800 assessed as reduction in bacterial growth incubated for 14 days in presence of 1/2 x MIC rifampicin by MABA method. As to conditions: Mycobacterium tuberculosis, 800, 336 h; time 14 day. An outline of the steps: (§2)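 Checkerboard-type combination in Middlebrook 7H9 with 10% OADC. The test derivative at 1 to 1/32 of its MIC alone was mixed with the reference drug fixed at 1/2 its MIC. 4 ml samples were inoculated with McFarland 1 suspension and incubated 14 days at 37 °C. MIC is the lowest derivative concentration in combination that inhibited growth in liquid medium.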

Experiment [4] concerns Mycobacterium tuberculosis. Put plainly: Antitubercular activity against PAS/INH/EMB/RMP-resistant Mycobacterium tuberculosis Spec.210 assessed as fractional inhibitory concentration index in presence of 1/2 x MIC rifampicin incubated for 14 days by MABA method. Conditions: time 14 day. The method in brief: as §1
Experiment [5] has as its system Mycobacterium tuberculosis. Put plainly: Antitubercular activity against PAS/INH/EMB/RMP-resistant Mycobacterium tuberculosis Spec.210 assessed as rifampicin MIC incubated for 14 days in presence of rifampicin by MABA method. Conditions: Mycobacterium tuberculosis, 210, 336 h; time 14 day. The method in brief: (§3)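 Combination assay in Middlebrook 7H9 broth with 10% OADC. The reference drug (INH, RMP, SM or EMB) was varied from 1 to 1/32 of its MIC, and the test derivative was fixed at 1/2 its own MIC. Single-agent MICs were determined first by MABA. Inoculum was 1 McFarland, with 14 days of incubation at 37 °C. The endpoint was the lowest reference-drug concentration that inhibited growth.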

Experiment [6] concerns Mycobacterium tuberculosis. Briefly: Potentiation of streptomycin-induced antimycobacterial activity against INH-resistant Mycobacterium tuberculosis Spec.800 harboring InhA promoter mutation assessed as fold decrease in streptomycin MIC at 1/2X MIC incubated for 14 days in presence of streptomycin by MABA method. Conditions: time 14 day. An outline of the steps:
as §3

In experiment [7] the test system is Mycobacterium tuberculosis. Briefly: Antitubercular activity against PAS/INH/EMB/RMP-resistant Mycobacterium tuberculosis Spec.210 assessed as fractional inhibitory concentration index in presence of 1/2 x MIC isoniazid incubated for 14 days by MABA method. As to conditions: time 14 day. An outline of the steps: as §1
Experiment [8] relates to Mycobacterium tuberculosis. Put plainly: Potency index, Ratio of streptomycin MIC to test compound MIC for antitubercular activity against PAS/INH/EMB/RMP-resistant Mycobacterium tuberculosis Spec.210 assessed as inhibition of microbial growth incubated for 1 week by MABA method. As to conditions: time 1 weeks.
Experiment [9] has as its system Mycobacterium tuberculosis. Briefly: Antitubercular activity against PAS/INH/EMB/RMP-resistant Mycobacterium tuberculosis Spec.210 assessed as reduction in bacterial growth incubated for 14 days in presence of 1/2 x MIC ethambutol by MABA method. Conditions: Mycobacterium tuberculosis, 210, 336 h; time 14 day. The method in brief: (§4)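 Checkerboard-style combination in Middlebrook 7H9 broth with 10% OADC. The test derivative was varied from 1 to 1/32 of its MIC, and the reference drug was fixed at 1/2 its own MIC. Single-agent MICs were determined first by MABA. Samples of 4 ml received inoculum at 1 McFarland and were incubated 14 days at 37 °C. The endpoint was the lowest derivative concentration that inhibited growth.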

For experiment [10], the system named is Mycobacterium tuberculosis. Briefly: Potency index, Ratio of isoniazid MIC to test compound MIC for antitubercular activity against PAS/INH/EMB/RMP-resistant Mycobacterium tuberculosis Spec.210 assessed as inhibition of microbial growth incubated for 1 week by MABA method. Conditions: time 1 weeks.
In experiment [11] the test system is Mycobacterium tuberculosis. Briefly: Antitubercular activity against INH-resistant Mycobacterium tuberculosis Spec.800 harboring InhA promoter mutation assessed as fractional inhibitory concentration index in presence of 1/2 x MIC ethambutol incubated for 14 days by MABA method. As to conditions: time 14 day. An outline of the steps: as §1
In experiment [12] the test system is Mycobacterium tuberculosis. Put plainly: Antitubercular activity against PAS/INH/EMB/RMP-resistant Mycobacterium tuberculosis Spec.210 assessed as reduction in bacterial growth incubated for 14 days in presence of 1/2 x MIC streptomycin by MABA method. As to conditions: Mycobacterium tuberculosis, 210, 336 h; time 14 day. An outline of the steps:
as §4

In experiment [13] the test system is Mycobacterium tuberculosis. Put plainly: Antitubercular activity against INH-resistant Mycobacterium tuberculosis Spec.800 assessed as ethambutol MIC incubated for 14 days in presence of ethambutol by MABA method. Conditions: Mycobacterium tuberculosis, 800, 336 h; time 14 day. An outline of the steps: (§5)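 In Middlebrook 7H9 with 10% OADC, the reference drug (INH, RMP, SM or EMB) at 1 to 1/32 of its MIC alone was mixed with the test derivative fixed at 1/2 its MIC. 4 ml samples were inoculated with McFarland 1 suspension and incubated 14 days at 37 °C. MIC is the lowest drug concentration in combination that inhibited growth.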

For experiment [14], the system named is Mycobacterium tuberculosis. Briefly: Antitubercular activity against INH-resistant Mycobacterium tuberculosis Spec.800 assessed as reduction in bacterial growth incubated for 14 days in presence of 1/2 x MIC isoniazid by MABA method. Conditions: Mycobacterium tuberculosis, 800, 336 h; time 14 day. An outline of the steps: as §2
Experiment [15] has as its system Mycobacterium tuberculosis. Put plainly: Antitubercular activity against INH-resistant Mycobacterium tuberculosis Spec.800 harboring InhA promoter mutation assessed as inhibition of microbial growth incubated for 1 week by MABA method. Conditions: time 1 weeks. The method in brief: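 Microplate Alamar Blue assay in Middlebrook 7H9 broth with 10% OADC. Inoculum from fresh LJ culture was adjusted to McFarland 1 and diluted 1:20. DMSO stocks were two-fold serially diluted to final 0.125–512 µg/ml, with growth and sterile controls. Plates ran 1 week at 37 °C, then Alamar blue was added for 24 h. MIC is the lowest concentration preventing the blue-to-pink change.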

Experiment [16] has as its system Mycobacterium tuberculosis. Put plainly: Antitubercular activity against INH-resistant Mycobacterium tuberculosis Spec.800 harboring InhA promoter mutation assessed as fractional inhibitory concentration index in presence of 1/2 x MIC streptomycin incubated for 14 days by MABA method. As to conditions: time 14 day. An outline of the steps: as §1
Experiment [17] has as its system Mycobacterium tuberculosis. Briefly: Antitubercular activity against PAS/INH/EMB/RMP-resistant Mycobacterium tuberculosis Spec.210 assessed as reduction in bacterial growth incubated for 14 days in presence of 1/2 x MIC isoniazid by MABA method. Conditions: Mycobacterium tuberculosis, 210, 336 h; time 14 day. An outline of the steps:
as §4

Experiment [18] deals with Mycobacterium tuberculosis. Briefly: Antitubercular activity against PAS/INH/EMB/RMP-resistant Mycobacterium tuberculosis Spec.210 assessed as isoniazid MIC incubated for 14 days in presence of isoniazid by MABA method. Conditions: Mycobacterium tuberculosis, 210, 336 h; time 14 day. The method in brief: as §5
In experiment [19] the test system is Mycobacterium tuberculosis. Put plainly: Antitubercular activity against INH-resistant Mycobacterium tuberculosis Spec.800 assessed as reduction in bacterial growth incubated for 14 days in presence of 1/2 x MIC streptomycin by MABA method. As to conditions: Mycobacterium tuberculosis, 800, 336 h; time 14 day. An outline of the steps: as §2
Experiment [20] has as its system Mycobacterium tuberculosis. Briefly: Antitubercular activity against INH-resistant Mycobacterium tuberculosis Spec.800 assessed as streptomycin MIC incubated for 14 days in presence of streptomycin by MABA method. As to conditions: Mycobacterium tuberculosis, 800, 336 h; time 14 day. The method in brief: as §5
The subject of experiment [21] is Mycobacterium tuberculosis. Put plainly: Antitubercular activity against INH-resistant Mycobacterium tuberculosis Spec.800 assessed as rifampicin MIC incubated for 14 days in presence of rifampicin by MABA method. Conditions: Mycobacterium tuberculosis, 800, 336 h; time 14 day. An outline of the steps: as §5
Experiment [22] deals with Mycobacterium tuberculosis. Put plainly: Antitubercular activity against INH-resistant Mycobacterium tuberculosis Spec.800 harboring InhA promoter mutation assessed as fractional inhibitory concentration index in presence of 1/2 x MIC isoniazid incubated for 14 days by MABA method. As to conditions: time 14 day. An outline of the steps: as §1

Where only a bound is given, the exact number is not on record here.

As usually defined, the MIC is the least concentration at which growth counts as inhibited. In the case of `COc1ccc(-n2nnnc2Nc2cccc(Br)c2)cc1`, the Ratio in experiment [1] came out at 16; in experiment [8] it was 8; in [10] it was 8. Further, the “fractional inhibitory concentration index (FICI)” value was 0.75 in [2]; 0.5 in experiment [4]; 1.125 in experiment [7]; 0.75 in experiment [11]; 0.56 in [16]; 0.625 in experiment [22]. Also, the MIC in experiment [3] is 64 µg/mL; in experiment [5] it was 8 µg/mL; in [9] it was 2 µg/mL; in experiment [12] it was 0.5 µg/mL; in [13], 1 µg/mL; in [14] it was 16 µg/mL. Further, the MIC came out at 128 µg/mL in [15]; 0.25 µg/mL in [17]; 16 µg/mL in [18]; 8 µg/mL in experiment [19]; 0.5 µg/mL in experiment [20]; 0.25 µg/mL in experiment [21]. Further, the “fold change (FC)” value in experiment [6] is reported as “<=4”.

Take `COc1ccc(-n2nnnc2Nc2ccc(Br)cc2)cc1`: the Ratio in experiment [1] was found to be 16; in [8], 8; in [10], 8. Also, the “fractional inhibitory concentration index (FICI)” value was 1.125 in experiment [2]; 0.75 in experiment [4]; 0.625 in experiment [7]; 0.75 in [11]; 0.375 in experiment [16]; 0.5 in [22]. Moreover, the MIC in experiment [3] was determined as 128 µg/mL; in [5], 8 µg/mL; in [9] it was 2 µg/mL; in experiment [12], 1 µg/mL; in experiment [13], 1 µg/mL; in experiment [14], 32 µg/mL. Further, the MIC turned out to be 128 µg/mL in [15]; 0.25 µg/mL in experiment [17]; 8 µg/mL in [18]; 16 µg/mL in experiment [19]; 0.25 µg/mL in [20]; 0.125 µg/mL in experiment [21]. Further, in experiment [6], the “fold change (FC)” value is listed as 4.
